Measured values as given in ChEMBL document CHEMBL4004826, “Discovery of 1-(3-(benzyloxy)pyridin-2-yl)-3-(2-(piperazin-1-yl)ethyl)urea: A new modulator for amyloid beta-induced mitochondrial dysfunction” (Eur J Med Chem, 2017).

Assays:
[1] = target: Peptidyl-prolyl cis-trans isomerase F, mitochondrial (Mus musculus) (UniProt Q99KR7); test: Inhibition of cyclophilin D in mouse HT22 cells assessed as reduction in amyloid beta (1 to 42) induced mitochondrial permeability transition pore opening by measuring increase in green to red fluorescence ratio at 5 uM pretreated for 10 mins followed by amyloid beta (1 to 42) stimulation measured at 1 hr interval for 3 hrs by JC-1 dye based fluorescence assay relative to control; format: cell-based; design: scale not given: the % may be the effect or the level left
Chain of Peptidyl-prolyl cis-trans isomerase F, mitochondrial (Mus musculus) (Q99KR7 whole entry): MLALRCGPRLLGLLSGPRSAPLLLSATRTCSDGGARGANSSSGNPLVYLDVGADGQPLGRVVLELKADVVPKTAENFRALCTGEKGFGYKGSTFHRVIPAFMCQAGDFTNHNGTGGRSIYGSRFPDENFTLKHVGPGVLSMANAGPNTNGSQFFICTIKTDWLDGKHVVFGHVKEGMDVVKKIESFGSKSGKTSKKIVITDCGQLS
Method in brief: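 HT-22 cells, 30,000 per well, loaded with JC-1 at 7.5 µM final in phenol red-free Opti-MEM for 1 h 15 min at 37 °C, then PBS-washed. Compound at 5 µM for 10 min at 37 °C, then Aβ1-42 (5 µM solution) added. Red (ex/em 530/580 nm) and green (485/530 nm) fluorescence read hourly for 3 h. Green/red ratio normalized to the Aβ-alone control as 100%.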

[2] = system: N2a; test: Induction of reactive oxygen species production in mouse Neuro2a cells assessed as H2O2 level at 10 uM after 6 hrs by ROS-Glo luminescence assay relative to control; format: cell-based
Method in brief: (§1)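 Neuro-2a cells, 2000 per well, given compounds from 10-dose 3-fold serial dilutions of 10 mM DMSO stocks. H2O2 substrate added immediately, then 6 h at 37 °C, 5% CO2. ROS-Glo detection reagent added for 20 min at RT, then luminescence read. H2O2 expressed as fold of untreated, with IC50 fitted from the dose series.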

[3] = system: N2a; test: Inhibition of reactive oxygen species production in mouse Neuro2a cells assessed as decrease in H2O2 levels after 6 hrs by ROS-Glo luminescence assay; format: functional, cell-based; method in brief: as §1
[4] = Cytotoxicity against mouse Neuro2a cells assessed as cell viability at 10 uM after 72 hrs by MTT assay relative to control; format: cell-based, N2a; conditions: read-out: Activity
Method in brief: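 Neuro-2a cells grown in EMEM with 10% FBS and penicillin/streptomycin. A 10 mM DMSO stock was diluted 3-fold over 10 doses in DMSO, and 2000 cells were added per well. Incubated 72 h at 37 °C, 5% CO2. MTT added for 4 h, then solubilization/stop solution for 1 h. Absorbance read at 590 nm. Viability is from color intensity, with IC50 fitted to a sigmoidal dose-response curve.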

[5] = system: N2a; test: Cytotoxicity against mouse Neuro2a cells assessed as cell viability after 72 hrs by MTT assay; format: ADME, cell-based
[6] = target: Peptidyl-prolyl cis-trans isomerase F, mitochondrial (Mus musculus) (UniProt Q99KR7); test: (§2) Inhibition of Cyclophilin D in mouse HT22 cells assessed as neuroprotective activity against amyloid beta (1 to 42) induced impairment of ATP production by measuring cell viability at 5 pretreated for 10 mins followed by amyloid beta (1 to 42) stimulation measured after 7 hrs by luciferase based assay relative to control
Method in brief: (§3)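 HT-22 cells, 10,000 per well, seeded one day before. Cells pretreated 10 min at 37 °C with compound, then Aβ1-42 added, and incubated 7 h. Cells were washed, lysed in 1% Triton X-100/TBST, and equal protein amounts (BCA) assayed for ATP by luciferase. Recovery was calculated against the Aβ-treated vehicle control. ATP viability comes from samples without Aβ.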

[7] = target: Peptidyl-prolyl cis-trans isomerase F, mitochondrial (Mus musculus) (UniProt Q99KR7); test: as §2, with “assessed as recovery of ATP production” for “cell viability”, “5 uM” for “5”; format: cell-based; design: scale not given: the % may be the effect or the level left; method in brief: as §3
[8] = target: Peptidyl-prolyl cis-trans isomerase F, mitochondrial (Mus musculus) (UniProt Q99KR7); test: Inhibition of Cyclophilin D in mouse HT22 cells assessed as reduction in amyloid beta (1 to 42) induced reactive oxygen species production at 5 uM after 6 hrs by CMH2DCFDA dye based fluorescence assay relative to control; format: cell-based
Method in brief: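 HT-22 cells, 10,000 per well, treated with compound plus Aβ1-42 in Opti-MEM for 6 h. Cells loaded with CM-H2DCFDA (diluted from 1 mM stock) in HBSS for 30 min at 37 °C, then Hoechst added. Total fluorescence intensity per well taken from high-content imaging. Inhibition expressed as percent of the Aβ-induced signal increase.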

[9] = Cytotoxicity against mouse HT22 cells assessed as cell viability at 5 uM after 24 hrs by MTT assay relative to control; format: cell-based, HT-22; conditions: read-out: Activity
Method in brief: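 HT-22 cells, 5000 per well, seeded one day before the assay. Compound solution added, then cells incubated 24 h at 37 °C. MTT added for 2 h at 37 °C. Formazan dissolved in 10% Triton X-100 in isopropanol with 0.1 M HCl for 1 h at room temperature, then absorbance read. Viability relative to vehicle control, without Aβ.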

[10] = target: Peptidyl-prolyl cis-trans isomerase F, mitochondrial (Mus musculus) (UniProt Q99KR7); test: Inhibition of Cyclophilin D in mouse HT22 cells assessed as reduction in amyloid beta (1 to 42) induced decrease in cell viability at 5 uM after 24 hrs by MTT assay relative to control; format: cell-based
Method in brief: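 HT-22 cells, 5000 per well, pretreated 10 min with compound, then Aβ1-42 added and incubated 24 h at 37 °C. MTT added for 2 h, then acidified Triton/isopropanol solubilization, and absorbance read at 570 nm. Percent inhibition calculated relative to vehicle control with Aβ.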

[11] = Effective permeability of the compound at pH 7.4 at 50 uM after 4 hrs by PAMPA; format: physicochemical; conditions: read-out: Peff
Method in brief: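 BBB-PAMPA (double-sink) setup. 10 mM DMSO stocks were diluted to 50 µM in buffer pH 7.4 as the donor, with brain sink buffer as the acceptor. Incubated 4 h at 26 °C. Donor, acceptor and reference concentrations measured by UV (230–498 nm), and Pe calculated on a double-sink basis.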

[12] = target: Voltage-gated inwardly rectifying potassium channel KCNH2 (Homo sapiens, UniProt Q12809); test: Displacement of [3H]-Astemizole from human ERG expressed in HEK293 cell membranes measured after 1 hr by microbeta counting method
Chain of Voltage-gated inwardly rectifying potassium channel KCNH2 (Q12809 whole entry): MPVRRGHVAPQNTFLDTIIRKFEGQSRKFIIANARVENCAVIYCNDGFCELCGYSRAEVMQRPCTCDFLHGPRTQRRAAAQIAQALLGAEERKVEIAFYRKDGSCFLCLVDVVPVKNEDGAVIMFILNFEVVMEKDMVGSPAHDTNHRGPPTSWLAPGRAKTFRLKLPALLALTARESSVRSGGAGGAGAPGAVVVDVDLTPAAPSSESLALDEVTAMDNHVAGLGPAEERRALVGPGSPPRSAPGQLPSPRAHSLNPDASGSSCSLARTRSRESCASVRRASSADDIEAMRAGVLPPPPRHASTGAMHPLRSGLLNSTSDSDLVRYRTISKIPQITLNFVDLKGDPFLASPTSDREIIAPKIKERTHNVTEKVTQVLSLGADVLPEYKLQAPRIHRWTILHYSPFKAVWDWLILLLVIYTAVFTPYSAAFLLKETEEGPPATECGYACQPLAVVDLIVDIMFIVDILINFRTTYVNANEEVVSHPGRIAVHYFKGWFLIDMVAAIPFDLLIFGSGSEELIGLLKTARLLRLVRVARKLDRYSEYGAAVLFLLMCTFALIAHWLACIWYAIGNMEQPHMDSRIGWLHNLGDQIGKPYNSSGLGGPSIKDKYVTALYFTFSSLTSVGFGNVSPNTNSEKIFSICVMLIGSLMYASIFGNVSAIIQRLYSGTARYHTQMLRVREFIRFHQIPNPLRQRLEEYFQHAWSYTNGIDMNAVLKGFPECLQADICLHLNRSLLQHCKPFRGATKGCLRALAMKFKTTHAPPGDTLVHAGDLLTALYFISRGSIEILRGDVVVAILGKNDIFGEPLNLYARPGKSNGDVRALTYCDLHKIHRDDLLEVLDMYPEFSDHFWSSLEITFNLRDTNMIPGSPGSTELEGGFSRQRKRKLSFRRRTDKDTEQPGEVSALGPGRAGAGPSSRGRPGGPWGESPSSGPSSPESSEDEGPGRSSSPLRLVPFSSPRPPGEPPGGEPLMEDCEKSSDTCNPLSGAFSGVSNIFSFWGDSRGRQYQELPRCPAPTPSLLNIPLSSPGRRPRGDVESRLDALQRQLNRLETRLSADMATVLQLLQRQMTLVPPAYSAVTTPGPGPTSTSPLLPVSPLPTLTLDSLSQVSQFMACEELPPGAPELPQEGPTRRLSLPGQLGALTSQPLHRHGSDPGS
Method in brief: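 Radioligand binding to membranes (2.5 µg) from HEK-293 cells expressing hERG. Buffer was 50 mM Hepes pH 7.4 with 60 mM KCl, 0.1% BSA and 4 nM [3H]astemizole, incubated 1 h at RT. Samples filtered through PEI-soaked filtermat. Non-specific binding defined with 0.1 µM astemizole. Used 5–6 test concentrations in duplicate, with isotherms from two assays.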

| SMILES | Activity [1] [%] | fold change (FC) [2] | IC50 [3] [µM] | viability at 72 h, 10 µM [4] [%] | Activity [6] [%] | Activity [7] [%] | also measured |
| --- | --- | --- | --- | --- | --- | --- | --- |
| O=C(Nc1ncccc1OCc1ccc(Cl)cc1)NC1CCCCCC1 | 19 | 1.15 | > 10 | 85.2 | 105 | 47 | IC50 [5]: > 10 µM |
| CC(C)(C)NC(=O)Nc1ncccc1OCc1cccc(F)c1 | 44 | 0.94 | > 10 | 95.8 | 129 | 45 | IC50 [5]: > 10 µM |
| CN[C@@H]1C[C@H]2O[C@@](C)([C@@H]1OC)n1c3ccccc3c3c4c(c5c6ccccc6n2c5c31)C(=O)NC4 [STAUROSPORINE] |  |  |  | 1.3 |  |  |  |
| CC(C)(C)NC(=O)Nc1ncccc1OCc1cccc(Cl)c1 | 176 |  |  |  |  |  |  |
| O=C(NCCCl)Nc1ncccc1OCc1ccccc1Cl | 41 |  |  |  |  |  |  |
| O=C(Nc1ncccc1OCc1ccccc1)NC1CCCCCC1 | 130 |  |  |  |  |  |  |
| CCNC(=O)Nc1ncccc1OCc1ccccc1Cl | 49 |  |  |  |  |  |  |
| O=C(Nc1ncccc1OCc1cccc(Cl)c1)NC1CCCCCC1 | 46 |  |  |  |  |  |  |
| O=C(NCCCl)Nc1ncccc1OCc1ccc(Cl)cc1 | 131 |  |  |  |  |  |  |
| CC(C)(C)NC(=O)Nc1ncccc1OCc1ccccc1 | 23 | 0.92 | > 10 | 106 | 103 | 72 | IC50 [5]: > 10 µM; inhibition [8]: 95%; viability at 24 h, 5 µM [9]: 92%; inhibition [10]: 11%; Papp at 4 h, 50 µM [11]: 45.1 ×10⁻⁶ cm/s |
| CC(C)(C)CC(C)(C)NC(=O)Nc1ncccc1OCc1ccccc1Cl | 21 |  |  |  |  |  |  |
| O=C(Nc1ncccc1OCc1cccc(F)c1)NC1CCCCCC1 | 91 |  |  |  |  |  |  |
| O=C(NCCCl)Nc1ncccc1OCc1ccccc1 | 169 |  |  |  |  |  |  |
| O=C(NCCN1CCNCC1)Nc1ncccc1OCc1cccc(Cl)c1 | 48 |  |  |  |  |  |  |
| O=C(NCCN1CCNCC1)Nc1ncccc1OCc1ccccc1 | 16 | 0.97 | > 10 | 102 | 78 | 87 | IC50 [5]: > 10 µM; inhibition [8]: 97%; viability at 24 h, 5 µM [9]: 133%; inhibition [10]: 81%; Papp at 4 h, 50 µM [11]: 20.6 ×10⁻⁶ cm/s; IC50 [12]: > 28.7 µM |
| O=C(NCCCl)Nc1ncccc1OCc1ccc(F)cc1 | 64 |  |  |  |  |  |  |
| O=C(NCCCl)Nc1ncccc1OCc1cccc(Cl)c1 | 73 |  |  |  |  |  |  |
| CC(C)(C)CC(C)(C)NC(=O)Nc1ncccc1OCc1cccc(F)c1 | 31 | 1.02 | > 10 | 101 | 30 | -140 | IC50 [5]: > 10 µM |
| CC(=O)[C@H]1CC[C@H]2[C@@H]3CCC4=CC(=O)CC[C@]4(C)[C@H]3CC[C@]12C [PROGESTERONE] |  |  |  |  |  |  | Papp at 4 h, 50 µM [11]: 48.8 ×10⁻⁶ cm/s |
| CC(C)(C)NC(=O)Nc1ncccc1OCc1ccc(Cl)cc1 | 35 | 0.91 | > 10 | 93.1 | 104 | 13 | IC50 [5]: > 10 µM |
| NC(=O)CN1CCCC1=O |  |  |  |  | 88 | 127 | inhibition [8]: 129%; viability at 24 h, 5 µM [9]: 132%; inhibition [10]: 29% |
| CCNC(=O)Nc1ncccc1OCc1ccc(F)cc1 | 127 |  |  |  |  |  |  |
| CC1=CC(=O)c2ccccc2C1=O [MENADIONE] |  | 6.94 | 2.69 |  |  |  |  |
| CCNC(=O)Nc1ncccc1OCc1ccc(Cl)cc1 | 94 |  |  |  |  |  |  |
| CCNC(=O)Nc1ncccc1OCc1cccc(F)c1 | 14 | 1.14 | > 10 | 96.6 | 102 | 41 | IC50 [5]: > 10 µM |
| CC(C)(C)CC(C)(C)NC(=O)Nc1ncccc1OCc1cccc(Cl)c1 | 50 |  |  |  |  |  |  |
| O=C(Nc1ncccc1OCc1ccccc1Cl)NC1CCCCCC1 | 41 |  |  |  |  |  |  |
| CC(C)(C)NC(=O)Nc1ncccc1OCc1ccc(F)cc1 | 49 |  |  |  |  |  |  |
| Cn1c(=O)c2[nH]cnc2n(C)c1=O.O [THEOPHYLLINE] |  |  |  |  |  |  | Papp at 4 h, 50 µM [11]: 0.29 ×10⁻⁶ cm/s |
| O=C(Nc1ncccc1OCc1ccc(F)cc1)NC1CCCCCC1 | 28 | 0.91 | > 10 | 93.2 | 99 | 40 | IC50 [5]: > 10 µM |
